Legend:
[1] = target: human σ1 receptors in MCF7σ1 cells (Homo sapiens, UniProt Q99720); assay: Flow cytometry displacement of fluorescent tracers 5 or 6 in MCF7σ1 cells; assay type: binding; settings: for effect on fluorescent signal by tracers 5 and 6 (100 nM): MCF7σ1 cells, masking compound at 10 µM; for concentration at which the cellular fluorescence signal reaches a plateau: MCF7 cell lines, 45 and 75 min incubation, flow cytometry
MCF7wt cells = assay: Flow cytometry of fluorescent tracers 5 or 6 in MCF7wt cells; assay type: cell-based, human; settings: masking compound at 10 µM
In short: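 Parental MCF7 cells were grown in high-glucose DMEM with 10% FBS and 1% penicillin-streptomycin at 37 °C. […] Cells were washed twice in PBS, detached 10 min at 37 °C, pelleted and resuspended in PBS. Flow cytometry used a 530 nm band pass filter, 50,000 events per analysis.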

[2] = Fluorescence spectroscopy; assay type: physicochemical; settings: with respect to quinine sulfate
In short: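 Excitation and emission spectra were recorded on the free base in EtOH (per table footnote) or in CHCl3. Fluorescence quantum yield was calculated relative to quinine sulfate.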

σ1 receptor = σ1 receptor (Cavia porcellus, UniProt Q60492); assay: σ1 receptor radioligand competition binding; parameters: species or system guinea pig; settings: for σ1 versus σ2 receptor selectivity: ratio of σ2 and σ1 Ki
σ2 receptor = target: T1, σ2 receptor (Rattus norvegicus, UniProt Q5U3Y7); assay: σ2 receptor radioligand competition binding, [3H]-DTG with 1 µM
T1 sequence (Q5U3Y7 1-176): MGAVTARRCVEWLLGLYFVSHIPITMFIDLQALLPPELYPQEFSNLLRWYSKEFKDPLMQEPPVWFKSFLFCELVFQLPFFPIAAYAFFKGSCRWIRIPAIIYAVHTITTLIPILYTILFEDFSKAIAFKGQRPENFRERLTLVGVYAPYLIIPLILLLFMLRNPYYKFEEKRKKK

ARPE19 cells [3] = assay: MTT cell viability assay, paraquat toxicity in ARPE19 cells; assay type: cell-based, human; settings: 1 mM paraquat, 24 h
ARPE19 cells [4] = assay: Confocal imaging of ARPE19 cells labeled with compound 9; assay type: cell-based, human; settings: PB190 100 µM pretreatment 40 min
In short: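 ARPE19 cells were grown in DMEM with 10% FBS and 1% penicillin-streptomycin under 5% CO2. Treatment and imaging were done in HBSS. Control wells were pretreated with PB190 100 µM for 40 min. Cells then received test compound 0.5 µM for 40 min and were rinsed twice in HBSS. Laser confocal imaging used a 60X oil objective, excitation 408 nm and emission detection 525 nm.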

Sequence of human σ1 receptors in MCF7σ1 cells (Q99720 whole entry): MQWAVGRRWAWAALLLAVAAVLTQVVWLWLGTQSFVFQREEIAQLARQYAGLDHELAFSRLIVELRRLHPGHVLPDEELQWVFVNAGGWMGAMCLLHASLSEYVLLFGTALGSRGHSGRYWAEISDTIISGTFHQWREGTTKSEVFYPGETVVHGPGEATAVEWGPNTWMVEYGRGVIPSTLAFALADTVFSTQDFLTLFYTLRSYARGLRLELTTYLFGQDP
Sequence of σ1 receptor (Q60492 whole entry): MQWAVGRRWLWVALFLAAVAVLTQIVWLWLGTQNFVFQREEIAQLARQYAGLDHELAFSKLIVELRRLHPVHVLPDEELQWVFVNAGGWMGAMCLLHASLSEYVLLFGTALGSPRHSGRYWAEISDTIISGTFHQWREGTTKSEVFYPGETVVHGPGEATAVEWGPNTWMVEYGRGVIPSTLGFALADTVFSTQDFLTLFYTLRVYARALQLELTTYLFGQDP

| Compound | effect on fluorescent signal by tracers 5 and 6 (100 nM) [1] | effect on fluorescent signal by tracers 5 or 6 (100 nM) (MCF7wt cells) | QY CHCl3 (fluorescence quantum yield) [2] | QY EtOH (fluorescence quantum yield) [2] | concentration at which the cellular fluorescence signal reaches a plateau [1] [nM] | σ1 versus σ2 receptor selectivity (σ1 receptor) [fold] | further results |
| --- | --- | --- | --- | --- | --- | --- | --- |
| CC(C)=CCN1CC[C@]2(C)c3cc(O)ccc3C[C@H]1[C@H]2C [(+)-Pentazocine, reference compound] | strongly decreased | no change | – | – | – | – | – |
| CC1CCN(CCCCC2CCCc3cc(OCCCCCCN4C(=O)c5ccc(N(C)C)cc5C4=O)ccc32)CC1 (stereo not drawn) [Compound 5, 5-(Dimethylamino)-2-(6-((5-(4-(4-methylpiperidin-1-yl)butyl)-5,6,7,8-tetrahydronaphthalen-2-yl)oxy)hexyl)isoindoline-1,3-dione] | – | – | 0.5 | 0.02 | 100 | 10 | – |
| CC1CCN(CCCCc2cccc3cc(OCCCCCCN4C(=O)c5ccc(N(C)C)cc5C4=O)ccc23)CC1 [Compound 6, 5-(Dimethylamino)-2-{6-[(5-(4-(4-methylpiperidin-1-yl)butyl)naphthalen-2-yl)oxy]hexyl}isoindole-1,3-dione] | – | – | 0.4 | 0.02 | 100 | 10 | decrease of σ2 affinity in comparison to the lead compound (σ2 receptor; 6 vs PB212): 2.5 fold |
| CN(C)c1ccc2c(c1)C(=O)N(CCCCCCOc1cccc3c1CCCC3CCC(=O)N1CCN(C3CCCCC3)CC1)C2=O (stereo not drawn) [Compound 9, 2-(6-((5-(3-(4-Cyclohexylpiperazin-1-yl)-3-oxopropyl)-5,6,7,8-tetrahydronaphthalen-1-yl)oxy)hexyl)-5-(dimethylamino) isoindole-1,3-dione] | – | – | 0.4 | 0.02 | – | 3 | Ki (σ2 receptor): 38.4 ± 10.9 nM; σ2 receptor affinity higher than that of the lead compound (σ2 receptor; 9 vs 1): 5 fold; Ki (σ1 receptor): 13.1 ± 5.02 nM; cytoprotection against paraquat-mediated toxicity (MTT viability) (ARPE19 cells [3]): protects against such toxicity |
| COc1cc2c(cc1OC)CN(CCCN1CCc3c(OC)cccc3C1=O)CC2 [Compound 10, 2-(3-(6,7-dimethoxy-3,4-dihydroisoquinolin-2(1H)-yl)propyl)-5-methoxy-3,4-dihydroisoquinolin-1(2H)-one, reference compound] | only slightly decreased | no change | – | – | – | – | – |
| COc1ccc2c(c1)CCCC2CCCCN1CCC(C)CC1 (stereo not drawn) [PB190, 4-methyl-1-[4-(6-methoxy-1,2,3,4-tetrahydronaphthalen-1-yl)butyl]piperidine] | – | – | – | – | – | – | effect on labeling by compound 9 when cells prelabeled (ARPE19 cells [4]): Lower intensity of labeling |

Source: article PMC4755300 (European journal of medicinal chemistry, 2015)
